From ChEMBL document CHEMBL1130878 (Bioorg Med Chem Lett, 1998)
Each block holds one compound with its values, some of them ahead of it.

Key:
[1] = molecular target: T1, Endothelin receptor type B (Sus scrofa, UniProt P35463); assay: In vitro ability to inhibit specific [125I]ET1 binding to porcine kidney (inner medulla) membranes Endothelin B receptor
T1 sequence (P35463 whole entry): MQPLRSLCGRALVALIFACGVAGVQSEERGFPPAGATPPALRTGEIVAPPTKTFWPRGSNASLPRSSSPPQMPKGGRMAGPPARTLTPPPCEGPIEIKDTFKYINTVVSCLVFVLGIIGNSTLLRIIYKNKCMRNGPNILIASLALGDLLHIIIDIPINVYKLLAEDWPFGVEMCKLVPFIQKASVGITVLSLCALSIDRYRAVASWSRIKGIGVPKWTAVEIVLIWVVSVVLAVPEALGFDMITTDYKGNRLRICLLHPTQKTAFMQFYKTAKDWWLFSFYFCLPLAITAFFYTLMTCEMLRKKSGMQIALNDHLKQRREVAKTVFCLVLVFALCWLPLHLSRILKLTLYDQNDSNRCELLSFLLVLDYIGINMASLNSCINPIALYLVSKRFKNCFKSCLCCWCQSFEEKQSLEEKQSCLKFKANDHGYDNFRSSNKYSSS

Endothelin-1 receptor = molecular target: T2, Endothelin-1 receptor (Rattus norvegicus, UniProt P26684); assay: In vitro ability to inhibit specific [125I]ET1 binding to rat aorta membranes Endothelin A receptor; assay type: tissue-based
T2 sequence (P26684 whole entry): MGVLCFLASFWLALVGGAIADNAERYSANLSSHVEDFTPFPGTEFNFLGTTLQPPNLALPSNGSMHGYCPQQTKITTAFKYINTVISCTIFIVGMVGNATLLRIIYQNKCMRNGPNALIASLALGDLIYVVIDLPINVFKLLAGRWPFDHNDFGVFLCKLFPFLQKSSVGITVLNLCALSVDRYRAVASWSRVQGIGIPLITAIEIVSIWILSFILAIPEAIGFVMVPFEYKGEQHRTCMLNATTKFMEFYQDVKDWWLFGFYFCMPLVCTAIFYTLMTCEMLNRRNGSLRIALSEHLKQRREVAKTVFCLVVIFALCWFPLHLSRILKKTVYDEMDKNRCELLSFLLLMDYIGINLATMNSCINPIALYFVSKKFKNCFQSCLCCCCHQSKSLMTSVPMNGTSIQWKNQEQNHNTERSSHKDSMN

[2] = Compound was evaluated for clearance after treatment with iv dose of 1 mgkg to female cynomolgus monkey; assay type: ADME, organism-based; set-up: dose 1 mgkg, route intravenous; settings: cercopithecidae, in vivo, 1 mg/kg
Procedure, shortened: (§1)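 A female cynomolgus monkey (n = 1) received a single dose of either 1 mg/kg iv or 2 mg/kg orally. Plasma concentration-time data gave Cmax, tmax, AUC, clearance and Vss. Half-life was calculated over 1-8 h post administration.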

Rattus norvegicus [3] = assay: Effect of compound on motor activity of spontaneously hypertensive rats after single oral administration of 10 mg/Kg dose; assay type: functional
Procedure, shortened: (§2)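 Conscious spontaneously hypertensive rats were given a single oral dose at 12:00, with 5% arabic gum as the control vehicle. Heart rate and motor activity were monitored by telemetry. Change from a 3 h predrug period (9:00-12:00) was expressed as AUC0-12h (12:00-24:00). n = 6-13 per group, mean ± SEM, ANOVA with Dunnett's test vs control.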

[4] = Compound was evaluated for clearance after treatment with iv dose of 1 mgkg to male wistar rats; assay type: ADME, organism-based; set-up: dose 1 mgkg, route intravenous; settings: rat, in vivo, 1 mg/kg
Procedure, shortened: (§3)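 Male and female Wistar rats, n = 3 per group, received a single dose of either 1 mg/kg iv or 2 mg/kg orally. Plasma levels were followed after dosing. Half-life was taken over the interval 1-8 h post administration. Oral bioavailability was derived against the iv data.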

[5] = Compound was evaluated for half-life after treatment with iv dose of 1 mgkg to female cynomolgus monkey; assay type: ADME, organism-based; set-up: dose 1 mgkg, route intravenous; settings: cercopithecidae, in vivo, 1 mg/kg; procedure, shortened: as §1
Rattus norvegicus [6] = assay: ET-1 induced increase in mean arterial pressure following 3 mg/kg oral administration of compound; assay type: functional, Artery
Rattus norvegicus [7] = assay: Compound was evaluated for AUC after treatment with oral dose of 2 mgkg to male wistar rats; assay type: ADME, organism-based; set-up: dose 2 mgkg, route oral; settings: in vivo, 2 mg/kg; procedure, shortened: as §3
Rattus norvegicus [8] = assay: Effect of compound on motor activity of spontaneously hypertensive rats after single oral administration of 0.3 mg/Kg dose; assay type: functional; procedure, shortened: as §2
Rattus norvegicus [9] = assay: Effect of compound on heart rate activity of spontaneously hypertensive rats after single oral administration of 3 mg/Kg dose; assay type: functional; procedure, shortened: as §2
Rattus norvegicus [10] = assay: ET-1 induced increase in mean arterial pressure following 0.3 mg/kg oral administration of compound; assay type: functional, Artery
[11] = Compound was evaluated for maximum concentration after treatment with oral dose of 2 mgkg to male wistar rats; assay type: ADME, organism-based; set-up: dose 2 mgkg, route oral; settings: rat, in vivo, 2 mg/kg; procedure, shortened: as §3
[12] = Compound was evaluated for half life after treatment with iv dose of 1 mgkg to female wistar rats; assay type: ADME, organism-based; set-up: dose 1 mgkg, route intravenous; settings: rat, in vivo, 1 mg/kg; procedure, shortened: as §3
[13] = Compound was evaluated for volume of distribution (steady state) after treatment with iv dose of 1 mgkg to male wistar rats; assay type: ADME, organism-based; set-up: dose 1 mgkg, route intravenous; settings: rat, in vivo, 1 mg/kg, read-out: Vss; procedure, shortened: as §3
[14] = Compound was evaluated for AUC after treatment with iv dose of 1 mgkg to female cynomolgus monkey; assay type: ADME, organism-based; set-up: dose 1 mgkg, route intravenous; settings: cercopithecidae, in vivo, 1 mg/kg; procedure, shortened: as §1
Rattus norvegicus [15] = assay: Effect of compound on heart rate activity of spontaneously hypertensive rats after single oral administration of 0.3 mg/Kg dose; assay type: functional; procedure, shortened: as §2
[16] = Compound was evaluated for maximum concentration after treatment with oral dose of 2 mgkg to female wistar rats; assay type: ADME, organism-based; set-up: dose 2 mgkg, route oral; settings: rat, in vivo, 2 mg/kg; procedure, shortened: as §3
[17] = Compound was evaluated for volume of distribution (steady state) after treatment with iv dose of 1 mgkg to female wistar rats; assay type: ADME, organism-based; set-up: dose 1 mgkg, route intravenous; settings: rat, in vivo, 1 mg/kg, read-out: Vss; procedure, shortened: as §3
Rattus norvegicus [18] = assay: Effect of compound on heart rate activity of spontaneously hypertensive rats after single oral administration of 0.03 mg/Kg dose; assay type: functional; procedure, shortened: as §2
[19] = Compound was evaluated for maximum concentration after treatment with oral dose of 2 mgkg to female cynomolgus monkey; assay type: ADME, organism-based; set-up: dose 2 mgkg, route oral; settings: cercopithecidae, in vivo, 2 mg/kg; procedure, shortened: as §1
Rattus norvegicus [20] = assay: Compound was evaluated for AUC after treatment with iv dose of 1 mgkg to female wistar rats; assay type: ADME, organism-based; set-up: dose 1 mgkg, route intravenous; settings: in vivo, 1 mg/kg; procedure, shortened: as §3
Rattus norvegicus [21] = assay: Effect of compound on motor activity of spontaneously hypertensive rats after single oral administration of 30 mg/Kg dose; assay type: functional; procedure, shortened: as §2
Rattus norvegicus [22] = assay: ET-1 induced increase in mean arterial pressure following 0.1 mg/kg oral administration of compound; assay type: functional, Artery
Rattus norvegicus [23] = assay: Effect of compound on heart rate activity of spontaneously hypertensive rats after single oral administration of 30 mg/Kg dose; assay type: functional; procedure, shortened: as §2
Rattus norvegicus [24] = assay: ET-1 induced increase in mean arterial pressure following 1 mg/kg oral administration of compound; assay type: functional, Artery
Rattus norvegicus [25] = assay: Compound was evaluated for AUC after treatment with oral dose of 2 mgkg to female wistar rats; assay type: ADME, organism-based; set-up: dose 2 mgkg, route oral; settings: in vivo, 2 mg/kg; procedure, shortened: as §3
[26] = Compound was evaluated for maximum time to reach Cmax after treatment with oral dose of 2 mgkg to female cynomolgus monkey; assay type: ADME, organism-based; set-up: dose 2 mgkg, route oral; settings: cercopithecidae, in vivo, 2 mg/kg; procedure, shortened: as §1
[27] = Compound was evaluated for AUC after treatment with oral dose of 2 mgkg to female cynomolgus monkey; assay type: ADME; settings: cercopithecidae, in vivo; procedure, shortened: as §1
[28] = Compound was evaluated for maximum time to reach Cmax after treatment with oral dose of 2 mgkg to female wistar rats; assay type: ADME, organism-based; set-up: dose 2 mgkg, route oral; settings: rat, in vivo, 2 mg/kg; procedure, shortened: as §3
Rattus norvegicus [29] = assay: Effect of compound on heart rate activity of spontaneously hypertensive rats after single oral administration of 10 mg/Kg dose; assay type: functional; procedure, shortened: as §2
[30] = Compound was evaluated for maximum time to reach Cmax after treatment with oral dose of 2 mgkg to male wistar rats; assay type: ADME, organism-based; set-up: dose 2 mgkg, route oral; settings: rat, in vivo, 2 mg/kg; procedure, shortened: as §3
Rattus norvegicus [31] = assay: Effect of compound on motor activity of spontaneously hypertensive rats after single oral administration of 1 mg/Kg dose; assay type: functional; procedure, shortened: as §2
Rattus norvegicus [32] = species: Rattus norvegicus; assay: Compound was evaluated for the functional assay performed by obtaining ET-1 concentration-response curves [pA2(ETA)] in isolated rat aortic rings; settings: Aorta, read-out: pA2 (converted)
Procedure, shortened: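 Functional ETA assay: ET-1 concentration-response curves in isolated rat aortic rings with the endothelium removed. Antagonism is expressed as pA2.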

Rattus norvegicus [33] = assay: Effect of compound on motor activity of spontaneously hypertensive rats after single oral administration of 0.1 mg/Kg dose; assay type: functional; procedure, shortened: as §2
Rattus norvegicus [34] = assay: Effect of compound on heart rate activity of spontaneously hypertensive rats after single oral administration of 0.1 mg/Kg dose; assay type: functional; procedure, shortened: as §2
Rattus norvegicus [35] = assay: Effect of compound on heart rate activity of spontaneously hypertensive rats after single oral administration of 1 mg/Kg dose; assay type: functional; procedure, shortened: as §2
Rattus norvegicus [36] = assay: Effect of compound on motor activity of spontaneously hypertensive rats after single oral administration of 3 mg/Kg dose; assay type: functional; procedure, shortened: as §2
Oryctolagus cuniculus = species: Oryctolagus cuniculus; assay: Compound was evaluated for the functional assay performed by obtaining sarafotoxin 6c concentration-response curves [pA2(ETB)] in isolated rabbit jugularis vein
Rattus norvegicus [37] = assay: Compound was evaluated for AUC after treatment with iv dose of 1 mgkg to male wistar rats; assay type: ADME, organism-based; set-up: dose 1 mgkg, route intravenous; settings: in vivo, 1 mg/kg; procedure, shortened: as §3
[38] = Compound was evaluated for volume of distribution (steady state) after treatment with iv dose of 1 mgkg to female cynomolgus monkey; assay type: ADME, organism-based; set-up: dose 1 mgkg, route intravenous; settings: cercopithecidae, in vivo, 1 mg/kg, read-out: Vss; procedure, shortened: as §1
[39] = Compound was evaluated for clearance after treatment with iv dose of 1 mgkg to female wistar rats; assay type: ADME, organism-based; set-up: dose 1 mgkg, route intravenous; settings: rat, in vivo, 1 mg/kg; procedure, shortened: as §3
[40] = Compound was evaluated for half life after treatment with iv dose of 1 mgkg to male wistar rats; assay type: ADME, organism-based; set-up: dose 1 mgkg, route intravenous; settings: rat, in vivo, 1 mg/kg; procedure, shortened: as §3
Rattus norvegicus [41] = assay: Effect of compound on motor activity of spontaneously hypertensive rats after single oral administration of 0.03 mg/Kg dose; assay type: functional; procedure, shortened: as §2

IC50 [1]: 290 nM
IC50 (Endothelin-1 receptor): 65 nM
SMILES: COc1cc(C/C(C(=O)c2ccc(OC(C)C)c(F)c2)=C(/C(=O)O)c2ccc3nsnc3c2)cc(OC)c1OC

IC50 [1]: 1500 nM
IC50 (Endothelin-1 receptor): 66 nM
SMILES: COc1ccc(C(=O)/C(Cc2ccc3c(c2)OCO3)=C(\C(=O)O)c2ccc3nsnc3c2)cc1

IC50 [1]: 160 nM
clearance [2]: 5 mL/min/kg
clearance [4]: 6.67 mL/min/kg
half-life [5]: 60 min
AUC (Rattus norvegicus [7]): 1630 ng·h/mL
Cmax [11]: 1010 ng/mL
half-life [12]: 102 min
Vd [13]: 0.5 L/kg
AUC [14]: 3300 ng·h/mL
Cmax [16]: 3160 ng/mL
Vd [17]: 0.2 L/kg
Cmax [19]: 3830 ng/mL
AUC (Rattus norvegicus [20]): 15400 ng·h/mL
AUC (Rattus norvegicus [25]): 21300 ng·h/mL
Tmax [26]: 30 min
AUC [27]: 4260 ng·h/mL
Tmax [28]: 30 min
IC50 (Endothelin-1 receptor): 0.032 nM
Tmax [30]: 30 min
AUC (Rattus norvegicus [37]): 2500 ng·h/mL
Vd [38]: 0.1 L/kg
clearance [39]: 1.67 mL/min/kg
half-life [40]: 96 min
SMILES: COc1ccc(C(=O)/C(Cc2cc(OC)c(OC)c(OC)c2)=C(\C(=O)[O-])c2ccc3nsnc3c2)cc1F.[Na+]
AUC0-12h ΔMA (Rattus norvegicus [3]): -131 units·h
Mean arterial blood pressure (Rattus norvegicus [6]): 7 mmHg
AUC0-12h ΔMA (Rattus norvegicus [8]): -93 units·h
AUC0-12h ΔHR (Rattus norvegicus [9]): -356 min-1·h
Mean arterial blood pressure (Rattus norvegicus [10]): 24 mmHg
AUC0-12h ΔHR (Rattus norvegicus [15]): -413 min-1·h
AUC0-12h ΔHR (Rattus norvegicus [18]): -384 min-1·h
AUC0-12h ΔMA (Rattus norvegicus [21]): -99 units·h
Mean arterial blood pressure (Rattus norvegicus [22]): 32 mmHg
AUC0-12h ΔHR (Rattus norvegicus [23]): -260 min-1·h
Mean arterial blood pressure (Rattus norvegicus [24]): 11 mmHg
AUC0-12h ΔHR (Rattus norvegicus [29]): -349 min-1·h
AUC0-12h ΔMA (Rattus norvegicus [31]): -131 units·h
Kb (Rattus norvegicus [32]): 0.316 nM
AUC0-12h ΔMA (Rattus norvegicus [33]): -72 units·h
AUC0-12h ΔHR (Rattus norvegicus [34]): -341 min-1·h
AUC0-12h ΔHR (Rattus norvegicus [35]): -344 min-1·h
AUC0-12h ΔMA (Rattus norvegicus [36]): -102 units·h
Kb (Oryctolagus cuniculus): 1000 nM
AUC0-12h ΔMA (Rattus norvegicus [41]): -97 units·h
